Data published in PubChem BioAssay.
Records with an inconclusive call do not appear.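 How the source made its calls, unless noted: active means cell viability at or below a set limit in both duplicate runs, the limit being the all-compound median minus 4 SD (cut at about 23% in these data, passing the limit was not always enough); inconclusive means no clear call, values can overlap the other calls; inactive means the rest.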

Legend:
[1] = OD615 S. cerevisiae growth inhibition, permissive medium, pilot counter-assay, permissive growth control for S. cerevisiae lifespan shortening project (AID 705;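 active means growth inhibition above 25% in both replicates, a cutoff set 3 SD above the mean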); conditions: OD615, 24 h, at 10 µM, stronger effect = higher value
Summary of the method: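 Test system: Saccharomyces cerevisiae strain carrying genetically modified DeaD replicative-lifespan system; buffer or medium: SC raffinose/galactose permissive medium; dosing: one dose 10 µM, DMSO 0.25% final; times: 24 h exposure, 30 °C; measured by: OD at 615 nm; read-out basis: growth inhibition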

[2] = Restrictive medium S. cerevisiae growth inhibition, OD615, pilot screen of yeast lifespan reduction project, restrictive growth control (AID 706;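 active means growth inhibition above a set limit, 3 SD over mean compound inhibition, in both replicates, cut at about 43% in these data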;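 further: modified DeaD lifespan yeast strain shifted to restrictive glucose medium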); conditions: OD615, 48 h, at 10 µM, stronger effect = higher value
Summary of the method: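 material = engineered S. cerevisiae DeaD strain | buffer or medium = glucose-based CSMM-D restrictive medium | dosing = one concentration, 10 µM final, 0.25% DMSO | schedule = 4 h pre-growth plus 48 h compound exposure, 30 °C | detection = OD615 absorbance reading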

[3] = viability gain of MRP-1-high H69AR cells under doxorubicin, pilot screen, MRP-1 activator project, CellTiter-Glo, duplicate (AID 807;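 active means viability increase at or above a cutoff of the median across tested compounds plus 3 SD, cut at about 8.5% in these data, passing the limit was not always enough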;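 further: compound pretreatment 18-22 h then 72 h combined with doxorubicin; 0% = doxorubicin alone and 100% = vehicle without doxorubicin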); conditions: H69AR viability with doxorubicin, CellTiter-Glo luminescence; at 10 µM; stronger effect = higher value
[4] = growth suppression of beta-catenin knockout HCT116, pilot screen, human colon tumor cells (AID 823); conditions: CellTiter-Glo, 60 h, at 10 µM, stronger effect = lower value;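 further: 0% = wells killed by 20 µM Hyamine and 100% = untreated DMSO cell wells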
[5] = growth suppression of PTEN-deleted HCT116, pilot screen, cell-based, HCT116 clonal line, CellTiter-Glo (AID 824;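 active means viability at or below 27.92% in each of two runs, the all-compound median minus 4 SD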;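 further: 0% = 20 µM Hyamine control and 100% = vehicle cell control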); conditions: 60 h, at 10 µM, stronger effect = lower value
[6] = inhibitors of the yeast RAM network, pilot screen, dse1pr::URA3 reporter, 5-FOA selection (AID 869;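 active means inhibition over a set limit, the all-compound mean plus 3 SD, in both replicate runs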;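 further: 0% = DMSO wells with no growth and 100% = 10 µM 1-NA-PP1 with full growth; RAM network block rescues cells from 5-FOA so hits raise OD615 growth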); conditions: S. cerevisiae dse1pr::URA3 5-FOA growth, OD615, 2 d; at 10 µM; stronger effect = higher value; strain carries analog-sensitive mutant Cbk1 kinase
[7] = RAM signaling pathway blockade in yeast – S. cerevisiae, Pdr1DBD-CYC8 efflux-inhibited sensitized strain, primary screen (AID 1298;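 active means RAM network inhibition above 8.4% in each of two replicates, 3 SD over the compound average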;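 further: 0% = DMSO untreated cells without growth and 100% = 10 µM 1-NA-PP1 full growth; higher means more yeast growth rescued from 5-FOA killing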); conditions: S. cerevisiae cbk1-as DSE1-URA3 strain, 5-FOA growth OD615, 2 d; at 50 µM; stronger effect = higher value

Cn1cnc2c1c(=O)n(Cc1ccccc1)c(=O)n2C
inactive: growth inhibition [1] -14.8% | growth inhibition [2] -14.2% | viability increase [3] -1.66% | viability [4] 106% | viability [5] 97% | inhibition [6] 3.59% | RAM network inhibition [7] 0.42%

COC(=O)c1ccsc1NC(=O)c1ccc(Cl)s1
inactive: growth inhibition [1] -17.6% | growth inhibition [2] -27.1% | viability increase [3] -6.51% | viability [4] 94.7% | viability [5] 87.9% | inhibition [6] 3.58% | RAM network inhibition [7] 5.89%

Cc1ccc(NC(=O)c2ccco2)cc1C
inactive: growth inhibition [1] 4.04% | growth inhibition [2] 0.435% | viability increase [3] -3.07% | viability [4] 95.5% | viability [5] 90.5% | inhibition [6] 0.665% | RAM network inhibition [7] 0.93%

O=C(c1ccccc1)c1ccc2nc(N3CCN(C(=O)c4ccco4)CC3)c3nncn3c2c1
inactive: growth inhibition [1] -3.47% | growth inhibition [2] 11.3% | viability increase [3] -3.94% | viability [4] 65.3% | viability [5] 72.7% | inhibition [6] 2.05% | RAM network inhibition [7] -0.16%

COc1cccc(CN2C(=O)CCC2(C)C(=O)NC2CCCCC2)c1 (stereo not given)
inactive: growth inhibition [1] -6.64% | growth inhibition [2] 1.03% | viability increase [3] 0.54% | viability [4] 107% | viability [5] 100% | inhibition [6] -0.375% | RAM network inhibition [7] 0.22%

Cc1cc(C)c(S(=O)(=O)Nc2ccc(O)cc2)c(C)c1
inactive: growth inhibition [1] -9% | growth inhibition [2] 3.16% | viability increase [3] -1.56% | viability [4] 91.6% | viability [5] 89.2% | inhibition [6] 1.2% | RAM network inhibition [7] 2.25%

Cc1ccccc1Nc1ncnc2c1cnn2-c1ccccc1
inactive: growth inhibition [1] -4.67% | growth inhibition [2] -4.63% | viability increase [3] -3.78% | viability [4] 86% | viability [5] 84.3% | inhibition [6] -0.23% | RAM network inhibition [7] -0.01%

CCCCOc1ccc(CN2CCC(O)CC2)cc1
inactive: growth inhibition [1] -18.6% | growth inhibition [2] -6.13% | viability increase [3] -0.47% | viability [4] 90.9% | viability [5] 100% | inhibition [6] 1.06% | RAM network inhibition [7] 2.2%

Cc1cc(NC(=O)CN2CCCCC2C)nc2c1c(=O)oc1ccccc12 (stereo not given)
inactive: growth inhibition [1] 4.45% | growth inhibition [2] -0.735% | viability increase [3] -0.4% | viability [4] 102% | viability [5] 95.9% | inhibition [6] 1.36% | RAM network inhibition [7] 0.77%

CCCn1c(CN2CCCCC2CC)nc2c1c(=O)n(C)c(=O)n2C (stereo not given)
inactive: growth inhibition [1] -3.98% | growth inhibition [2] -17.3% | viability increase [3] 0.61% | viability [4] 93.9% | viability [5] 90.4% | inhibition [6] 0.045% | RAM network inhibition [7] 4.81%

Cc1c(C(=O)Nc2ccc(F)cc2)oc2ccc(S(=O)(=O)N3CCCC3)cc12
inactive: growth inhibition [1] -14.8% | growth inhibition [2] -6.18% | viability increase [3] -2.04% | viability [4] 101% | viability [5] 96% | inhibition [6] 3.88% | RAM network inhibition [7] 3%

O=C(CN1CCN(C(=O)c2ccco2)CC1)Nc1ccccc1-c1ccccc1
inactive: growth inhibition [1] 6.65% | growth inhibition [2] 6.94% | viability increase [3] -2.16% | viability [4] 91% | viability [5] 86.1% | inhibition [6] 1.32% | RAM network inhibition [7] 3.75%

Cn1c(=O)c2c(nc(N3CCN(Cc4ccccc4)CC3)n2CCSc2ncccn2)n(C)c1=O
inactive: growth inhibition [1] -9.24% | growth inhibition [2] -14% | viability increase [3] -0.19% | viability [4] 100% | viability [5] 106% | inhibition [6] 1.07% | RAM network inhibition [7] 2.77%

COC(=O)c1cc(COc2ccc3oc(C)c(C(=O)OC)c3c2)c(C)o1
inactive: growth inhibition [1] 4.47% | growth inhibition [2] -14.8% | viability increase [3] 0.77% | viability [4] 74.4% | viability [5] 74.5% | inhibition [6] 2.19% | RAM network inhibition [7] 3.15%

Cc1nn(C)c(C)c1S(=O)(=O)N(CC(=O)Nc1ccc2c(c1)OCO2)c1ccc(C(C)C)cc1
inactive: growth inhibition [1] -19.5% | growth inhibition [2] -7.85% | viability increase [3] -2.38% | viability [4] 102% | viability [5] 99.4% | inhibition [6] 2.36% | RAM network inhibition [7] 2.62%
